Experimental data from ChEMBL document CHEMBL1165866, “Design, synthesis, and in vitro antitumor evaluation of novel diaryl ureas derivatives” (Eur J Med Chem, 2010).

Legend:
A549 [1] = assay: Cytotoxicity against human A549 cells assessed as growth inhibition at 10 uM after 72 hrs by MTT based WST-8 assay; format: functional; conditions: A549, 72 h, read-out: GI
How it was run: (§1)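 Single-concentration screen at 10 μM. Cells in RPMI1640 with 10% FBS were seeded at 5.0×10^3 cells/well, adhered for 4 h, then exposed for 72 h at 37 °C, 5% CO2. Medium was removed and WST-8 reagent added for 1.5 h. Absorbance was read at 450 nm with 650 nm correction and growth was expressed as percentage of vehicle-control absorbance.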

MDA-MB-231 [2] = assay: Cytotoxicity against human MDA-MB-231 cells assessed as growth inhibition at 10 uM after 72 hrs by MTT based WST-8 assay; format: functional; conditions: MDA-MB-231, 72 h, read-out: GI; how it was run: as §1
A549 [3] = assay: Cytotoxicity against human A549 cells assessed as growth inhibition after 72 hrs by MTT based WST-8 assay; format: functional, cell-based; conditions: A549, 72 h
How it was run: (§2)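 Cells in RPMI1640 with 10% FBS were seeded at 5.0×10^3 cells/well and left to adhere for 4 h at 37 °C, 5% CO2. Compound was then added for 72 h. Medium was removed and WST-8 reagent (stock: 5 mM WST-8, 0.2 mM 1-methoxyphenazinium salt, 150 mM NaCl) was added for 1.5 h at 37 °C. A450 was read with 650 nm correction. IC50 was taken from concentration–response curves as % of vehicle-control absorbance.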

MDA-MB-231 [4] = assay: Cytotoxicity against human MDA-MB-231 cells assessed as growth inhibition after 72 hrs by MTT based WST-8 assay; format: functional, cell-based; conditions: MDA-MB-231, 72 h; how it was run: as §2

SMILES | inhibition of growth at 10 µM (A549 [1]) [%] | inhibition of growth at 10 µM (MDA-MB-231 [2]) [%] | IC50 (A549 [3]) [µM] | IC50 (MDA-MB-231 [4]) [µM]
O=C(Nc1ccc(Oc2ccc(-c3ncc[nH]3)cc2)cc1)Nc1cc(Br)cc(C(F)(F)F)c1 | 44.1 | -13.6 |  | 
O=C(Nc1ccc(Oc2ccc(-c3nccs3)cc2)cc1)Nc1ccc(F)c(C(F)(F)F)c1 | 76.4 | 71.8 | 4.98 | 8.66
O=C(Nc1ccc(Cl)cc1)Nc1ccc(Oc2ccc(-c3nccs3)cc2)cc1 | 17.7 | 32.5 |  | 
O=C(Nc1ccc(Oc2ccc(-c3ncc[nH]3)cc2)cc1)Nc1ccc(Cl)c(C(F)(F)F)c1 | 67.9 | 38.1 | 7.09 | 
O=C(Nc1ccc(Oc2ccc(-c3ncc[nH]3)cc2)cc1)Nc1ccc(F)c(Cl)c1 | 14.6 | 4.2 |  | 
Cc1ccc(NC(=O)Nc2ccc(Oc3ccc(-c4nccs4)cc3)cc2)cc1 | 15.6 | 22.8 |  | 
O=C(Nc1ccccc1)Nc1ccc(Oc2ccc(-c3ncc[nH]3)cc2)cc1 | 7.09 | 11.4 |  | 
Cc1ccc(NC(=O)Nc2ccc(Oc3ccc(-c4ncc[nH]4)cc3)cc2)cc1 | 24.6 | 49.3 |  | 
COC(=O)c1sccc1NC(=O)Nc1ccc(Oc2ccc(-c3nccs3)cc2)cc1 | 6.78 | 11 |  | 
O=C(Nc1ccc(Oc2ccc(-c3nccs3)cc2)cc1)Nc1ccc(F)c(Cl)c1 | 37.3 | 43.9 |  | 
O=C(Nc1ccc(Oc2ccc(-c3nccs3)cc2)cc1)Nc1cc(C(F)(F)F)ccc1Cl | 75.5 | 60.4 | 7.04 | 8.9
O=C(Nc1ccc(Oc2ccc(-c3ncc[nH]3)cc2)cc1)Nc1cccc(C(F)(F)F)c1 | 30 | 28.1 |  | 
O=C(Nc1ccc(Cl)cc1)Nc1ccc(Oc2ccc(-c3ncc[nH]3)cc2)cc1 | 8.86 | 47.6 |  | 
O=C(Nc1ccc(Oc2ccc(-c3nccs3)cc2)cc1)Nc1ccc(Cl)c(C(F)(F)F)c1 | 77.6 | 69.6 | 3.81 | 6.06
CNC(=O)c1cc(Oc2ccc(NC(=O)Nc3ccc(Cl)c(C(F)(F)F)c3)cc2)ccn1 [SORAFENIB] | 81.2 | 79.6 | 5.21 | 7.62
O=C(Nc1ccc(Oc2ccc(-c3nccs3)cc2)cc1)Nc1cccc(C(F)(F)F)c1 | 71.5 | 64.1 | 5.56 | 9.55
O=C(Nc1ccc(Oc2ccc(-c3nccs3)cc2)cc1)Nc1cc(Br)cc(C(F)(F)F)c1 | 81.7 | 72.8 | 2.71 | 4.19
O=C(Nc1ccc(Oc2ccc(-c3ncc[nH]3)cc2)cc1)Nc1cc(C(F)(F)F)ccc1Cl | 22.3 | 32.3 |  | 
O=C(Nc1ccc(Oc2ccc(-c3nccs3)cc2)cc1)Nc1ccc(Cl)c([N+](=O)[O-])c1 | 77.1 | 72.8 | 3.89 | 6.87
O=C(Nc1ccc(Oc2ccc(-c3ncc[nH]3)cc2)cc1)Nc1ccc(F)c(C(F)(F)F)c1 | 63.3 | 26.6 | 10.5 | 
COC(=O)c1sccc1NC(=O)Nc1ccc(Oc2ccc(-c3ncc[nH]3)cc2)cc1 | 2.34 | -1.46 |  | 
O=C(Nc1ccc(Oc2ccc(-c3ncc[nH]3)cc2)cc1)Nc1ccc(Cl)c([N+](=O)[O-])c1 | 12.4 | 3.36 |  | 
